# Assay results taken from ChEMBL document CHEMBL1817588, “Design and synthesis of 1,3-biarylsulfanyl derivatives as new anti-breast cancer agents” (Bioorg Med Chem, 2011).
# Activity calls are given as the source filed them. No cut-off for these calls is given here.
# Columns and labels:
# [1] = species: Rattus norvegicus; experiment: Displacement of [3H]-estradiol from estrogen receptor in rat uteri after 18 hrs by scintillation counting relative to 17beta-estradiol
# Procedure, shortened: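 Cytosol from uteri of immature 20–21-day-old rats, in TEA buffer pH 7.4 (10 mM Tris, 1.5 mM EDTA, 0.02% azide). Incubated in triplicate with fixed 3H-estradiol ± competitor (DMF ≤5% final) for 18 h at 4 °C. Free ligand removed with dextran-coated charcoal (15 min, 800g 10 min), then supernatant counted. RBA taken at 50% inhibition from the bound-versus-log concentration plot.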
# [2] = system: Bone; experiment: Antiosteoporotic activity in Sprague-Dawley rat [45Ca] pre-labeled bone assessed as inhibition of PTH-induced bone resorption after 96 hrs
# [3] = system: Bone marrow cell; experiment: Osteoclastogenesis activity in BALB/c mouse bone marrow cells assessed as inhibition of RANK-induced RANK gene expression at 1 uM after 7 days by RT-PCR analysis; format: functional, cell-based
# Procedure, shortened: (§1)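 Bone marrow from long bones of 4–6-week-old Balb/c mice, plated overnight in α-MEM with 10% FBS and M-CSF. Nonadherent cells then cultured with RANKL 50 ng/ml and M-CSF 10 ng/ml plus test agent 1 µM, medium changed every 2 d for 7 d. TRAP and RANK mRNA measured by qPCR after Trizol RNA extraction, expressed as fold change over vehicle.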
# [4] = system: Bone marrow cell; experiment: Osteoclastogenesis activity in BALB/c mouse bone marrow cells assessed as inhibition of MCSF-induced RANK gene expression at 1 uM after 7 days by RT-PCR analysis; format: functional, cell-based; procedure, shortened: as §1
# [5] = system: Bone marrow cell; experiment: Osteoclastogenesis activity in BALB/c mouse bone marrow cells assessed as inhibition of MCSF-induced TRAP gene expression at 1 uM after 7 days by RT-PCR analysis; format: functional, cell-based; procedure, shortened: as §1
# [6] = system: Bone marrow cell; experiment: Osteoclastogenesis activity in BALB/c mouse bone marrow cells assessed as inhibition of RANK-induced TRAP gene expression at 1 uM after 7 days by RT-PCR analysis; format: functional, cell-based; procedure, shortened: as §1
# [7] = system: MDA-MB-231; experiment: Antiproliferative activity against estrogen receptor-deficient human MDA-MB-231 cells […] after 48 hrs by MTT assay; format: functional, cell-based; conditions: MDA-MB-231, 48 h
# Procedure, shortened: (§2)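 Cells seeded at 1×10^4/well in DMEM with 10% FBS for 24 h at 37 °C, then exposed to compounds for 48 h. MTT (5 mg/mL) added for 4 h. Formazan dissolved in DMSO and absorbance read at 540 nm. Routine culture used DMEM with 10% FBS, 5% CO2, reduced to 2% FBS for growth inhibition.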
# [8] = system: Ishikawa; experiment: Antiproliferative activity against human Ishikawa cells expressing estrogen receptor after 48 hrs by MTT assay; format: functional, cell-based; procedure, shortened: as §2
# [9] = system: Bone; experiment: Antiosteoporotic activity in Sprague-Dawley rat [45Ca] pre-labeled bone assessed as inhibition of PTH-induced bone resorption after 96 hrs relative to control
# [10] = system: Rattus norvegicus; experiment: Antiimplantation activity in Sprague-Dawley albino rat at 20 mg/kg, po after 10 days; format: functional
# Procedure, shortened: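 Sperm-positive adult Sprague-Dawley females (180–220 g) mated with proven-fertile males. Compounds given orally as a gum acacia suspension on days 1–5 post-coitum, 5–7 animals per group. Vehicle-only group served as control.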
# [11] = system: Rattus norvegicus; experiment: Antiestrogenic activity in Sprague-Dawley rat assessed as inhibition of uterine weight gain administered as po daily once for 3 days relative to 17alpha-ethynylestradiol; format: functional
# Procedure, shortened: (§3)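 Immature female Sprague-Dawley rats given oral dosing once daily for 3 days on days 28–30 of age. Antiestrogenic arm co-dosed ethynylestradiol 0.02 mg/kg in 10% ethanol-water. Autopsy 24 h after last dose (day 31). Uterus excised, blotted and weighed, with vaginal opening and cornification also scored. Inhibition computed as (E − T)×100/E versus ethynylestradiol alone. Estrogenic gain expressed as percent increase over vehicle control.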
# [12] = system: MCF7; experiment: Antiproliferative activity against human MCF7 cells expressing estrogen receptor after 48 hrs by MTT assay; format: functional, cell-based; conditions: MCF7, 48 h; procedure, shortened: as §2
# [13] = system: Rattus norvegicus; experiment: Estrogenic activity in Sprague-Dawley rat assessed as increase in uterine weight administered as po daily once for 3 days relative to control; format: functional; design: concentration or dose not given beside the values; procedure, shortened: as §3
# [14] = system: HEK293; experiment: Antiproliferative activity against human HEK293 cells after 48 hrs by MTT assay; format: cell-based; conditions: HEK293, 48 h; procedure, shortened: as §2
compound,measurement,setting,value
COc1ccc(C(CC(=O)c2ccccc2)Sc2ccccc2)cc1 (stereo not given),RBA,[1],2.67%
same,T/C,[2],0.784
same,inhibition,[3],Active
same,inhibition,[4],Active
same,inhibition,[5],Active
same,inhibition,[6],Active
same,IC50,[7],34 µM
same,IC50,[8],26 µM
same,inhibition (INH),[9],21.6%
same,Activity,[10],inactive
same,inhibition (INH),[11],18%
same,IC50,[12],21 µM
same,Activity,[13],192%
COc1ccc(C(=O)CC(Sc2ccccc2)c2ccc(OC)cc2)cc1 (stereo not given),RBA,[1],2.21%
same,T/C,[2],0.61
same,inhibition,[3],Active
same,inhibition,[4],Active
same,inhibition,[5],Active
same,inhibition,[6],Active
same,IC50,[7],31 µM
same,IC50,[8],16 µM
same,inhibition (INH),[9],39%
same,IC50,[14],38.2 µM
same,Activity,[10],inactive
same,inhibition (INH),[11],16%
same,IC50,[12],17 µM
same,Activity,[13],187%
O=C(CC(Sc1ccccc1)c1ccccc1)c1ccccc1 (stereo not given),RBA,[1],1.25%
same,T/C,[2],0.562
same,inhibition,[3],Active
same,inhibition,[4],Active
same,inhibition,[5],Active
same,inhibition,[6],Active
same,IC50,[7],57 µM
same,IC50,[8],20 µM
same,inhibition (INH),[9],43.8%
same,Activity,[10],inactive
same,inhibition (INH),[11],16%
same,IC50,[12],24 µM
same,Activity,[13],185%
